Reference: ChEMBL document CHEMBL1926564, “Design, synthesis and biological activity of original pyrazolo-pyrido-diazepine, -pyrazine and -oxazine dione derivatives as novel dual Nox4/Nox1 inhibitors” (Bioorg Med Chem, 2011)

Columns and labels:
NADPH oxidase 1 = biological target: T1, NADPH oxidase 1 (Homo sapiens, UniProt Q9Y5S8); assay: Antagonist activity at human NOX1 expressed in CHO cell membrane coexpressing tetracylin repressor assessed as inhibition of ROS production after 20 mins by cell-free amplex red assay; type: functional
T1 sequence (Q9Y5S8 whole entry): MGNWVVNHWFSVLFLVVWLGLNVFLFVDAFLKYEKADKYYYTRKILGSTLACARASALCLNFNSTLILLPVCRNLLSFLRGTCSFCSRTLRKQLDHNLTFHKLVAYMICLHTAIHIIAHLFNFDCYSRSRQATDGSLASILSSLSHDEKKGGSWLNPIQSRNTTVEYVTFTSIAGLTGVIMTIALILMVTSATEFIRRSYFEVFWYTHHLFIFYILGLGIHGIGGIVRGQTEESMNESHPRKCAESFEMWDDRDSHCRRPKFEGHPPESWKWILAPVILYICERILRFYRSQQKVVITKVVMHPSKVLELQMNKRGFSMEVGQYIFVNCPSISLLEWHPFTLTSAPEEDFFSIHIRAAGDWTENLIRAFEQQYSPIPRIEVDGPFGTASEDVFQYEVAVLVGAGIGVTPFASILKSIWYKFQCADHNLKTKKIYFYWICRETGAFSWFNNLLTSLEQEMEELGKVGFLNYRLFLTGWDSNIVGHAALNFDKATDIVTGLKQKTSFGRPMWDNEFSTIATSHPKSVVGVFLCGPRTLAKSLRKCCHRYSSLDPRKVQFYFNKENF
In short: (§1)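 Membranes from tetracycline-induced (24 h) Nox-expressing cells or human PMN (Nox2), sucrose-gradient purified; or xanthine oxidase. Incubated in PBS with Amplex Red, HRP and cofactors; NADPH (Nox) or xanthine starts ROS. Compound 1 nM–100 µM, 20 min at 37 °C, plate-reader. Background without membranes or agonist. Ki by Cheng-Prusoff; mean of ≥3 experiments in triplicate.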

NADPH oxidase 2 = biological target: T2, NADPH oxidase 2 (Homo sapiens, UniProt P04839); assay: Antagonist activity at human NOX2 in human polymorphonuclear cell membrane assessed as inhibition of ROS production after 20 mins by cell-free amplex red assay; type: functional; in short: as §1
T2 sequence (P04839 whole entry): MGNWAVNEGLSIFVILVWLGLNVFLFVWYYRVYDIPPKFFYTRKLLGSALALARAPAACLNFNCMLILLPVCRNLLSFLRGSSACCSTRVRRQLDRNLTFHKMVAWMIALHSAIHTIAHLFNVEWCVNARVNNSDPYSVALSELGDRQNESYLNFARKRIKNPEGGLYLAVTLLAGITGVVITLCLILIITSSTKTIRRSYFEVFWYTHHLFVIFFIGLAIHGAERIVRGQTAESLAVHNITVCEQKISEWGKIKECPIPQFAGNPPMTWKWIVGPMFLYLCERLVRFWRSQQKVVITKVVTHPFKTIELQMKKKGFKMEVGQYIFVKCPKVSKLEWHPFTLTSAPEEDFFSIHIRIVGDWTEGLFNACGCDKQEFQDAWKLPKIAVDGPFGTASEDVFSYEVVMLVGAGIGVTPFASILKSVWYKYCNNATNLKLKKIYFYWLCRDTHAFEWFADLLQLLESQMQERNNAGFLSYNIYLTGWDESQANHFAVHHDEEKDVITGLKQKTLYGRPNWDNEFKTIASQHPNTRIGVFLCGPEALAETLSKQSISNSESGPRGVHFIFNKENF

NADPH oxidase 4 = biological target: T3, NADPH oxidase 4 (Homo sapiens, UniProt Q9NPH5); assay: Antagonist activity at human NOX4 expressed in CHO cell membrane coexpressing tetracylin repressor assessed as inhibition of ROS production after 20 mins by cell-free amplex red assay; type: functional; conditions: in the assay text read “HEK293 cell membrane” for “CHO cell membrane”; in short: as §1
T3 sequence (Q9NPH5 whole entry): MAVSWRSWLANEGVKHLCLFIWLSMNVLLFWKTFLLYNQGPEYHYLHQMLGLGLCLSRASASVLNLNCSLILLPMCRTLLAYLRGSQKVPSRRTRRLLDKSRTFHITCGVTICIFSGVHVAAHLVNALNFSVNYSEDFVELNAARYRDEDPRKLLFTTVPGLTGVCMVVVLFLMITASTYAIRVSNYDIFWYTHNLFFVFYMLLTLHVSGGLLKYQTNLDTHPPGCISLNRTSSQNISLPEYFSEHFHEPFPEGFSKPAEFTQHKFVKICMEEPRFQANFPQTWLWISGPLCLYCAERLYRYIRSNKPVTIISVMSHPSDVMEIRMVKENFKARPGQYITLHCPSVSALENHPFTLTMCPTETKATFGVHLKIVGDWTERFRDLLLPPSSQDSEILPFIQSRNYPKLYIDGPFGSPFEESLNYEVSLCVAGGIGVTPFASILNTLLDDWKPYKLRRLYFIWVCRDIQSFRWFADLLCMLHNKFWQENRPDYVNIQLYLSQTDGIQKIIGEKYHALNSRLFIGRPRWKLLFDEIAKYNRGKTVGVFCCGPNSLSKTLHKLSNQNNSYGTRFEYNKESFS

NADPH oxidase 5 = biological target: T4, NADPH oxidase 5 (Homo sapiens, UniProt Q96PH1); assay: Antagonist activity at human NOX5 assessed as inhibition of ROS production after 20 mins by cell-free amplex red assay; type: functional; in short: as §1
T4 sequence (Q96PH1 whole entry): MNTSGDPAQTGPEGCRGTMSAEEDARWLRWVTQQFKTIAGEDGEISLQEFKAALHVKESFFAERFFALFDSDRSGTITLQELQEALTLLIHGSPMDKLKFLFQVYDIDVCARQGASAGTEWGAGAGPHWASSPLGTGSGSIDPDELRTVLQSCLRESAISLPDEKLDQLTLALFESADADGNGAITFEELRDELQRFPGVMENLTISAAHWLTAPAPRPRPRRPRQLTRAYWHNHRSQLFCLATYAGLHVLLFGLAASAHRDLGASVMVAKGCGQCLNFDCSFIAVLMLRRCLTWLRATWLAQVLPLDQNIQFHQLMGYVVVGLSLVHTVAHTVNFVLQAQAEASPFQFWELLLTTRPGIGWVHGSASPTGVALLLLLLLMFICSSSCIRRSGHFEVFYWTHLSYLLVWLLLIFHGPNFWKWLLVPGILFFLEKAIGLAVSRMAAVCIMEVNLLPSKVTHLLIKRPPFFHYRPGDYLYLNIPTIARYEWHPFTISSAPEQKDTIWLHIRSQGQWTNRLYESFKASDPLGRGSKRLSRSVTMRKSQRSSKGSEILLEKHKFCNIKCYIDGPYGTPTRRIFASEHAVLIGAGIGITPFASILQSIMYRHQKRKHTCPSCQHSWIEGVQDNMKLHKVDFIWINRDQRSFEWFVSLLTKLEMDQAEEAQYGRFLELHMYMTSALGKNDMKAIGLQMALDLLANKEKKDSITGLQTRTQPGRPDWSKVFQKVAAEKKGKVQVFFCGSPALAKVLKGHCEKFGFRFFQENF

[1] = Clearance in human liver microsomes assessed per mg of protein at 0.5 uM; type: ADME, Microsome; conditions: read-out: CLH
In short: (§2)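 Pooled rat (male Sprague Dawley) or human (mixed-sex) liver microsomes at 0.5 mg/mL final, 0.1 M phosphate pH 7.4, compound 0.5 µM final, 0.25% DMSO, 37 °C; 1 mM NADPH starts reaction. Sampled 0–45 min, methanol quench with internal standard, LC/MS-MS; intrinsic clearance from compound loss.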

[2] = Clearance in Sprague-Dawley rat liver microsomes assessed per mg of protein at 0.5 uM; type: ADME, Microsome; conditions: read-out: CLH; in short: as §2
[3] = Lipophilicity, log D of the compound at pH 7.4; type: physicochemical; conditions: buffer
[4] = Apparent permeability across human Caco2 cells at 10 uM after 2 hrs; type: ADME, cell-based; conditions: Caco-2
In short: (§3)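 Caco-2 monolayers grown 20 days, TEER >800 ohm·cm². Compound 10 µM final in HBSS pH 6.5 (1% DMSO), dosed apical (A→B) or basolateral (B→A), 2 h at 37 °C; both compartments sampled, LC–MS/MS cassette analysis with 5-point calibration.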

[5] = Efflux ratio of apparent permeability across human Caco2 cells at 10 uM after 2 hrs; type: ADME, cell-based; conditions: Caco-2; in short: as §3
[6] = Fraction unbound in rat plasma containing 50% plasma protein; type: ADME, cell-free
In short: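 Rat plasma protein binding in 50% plasma; fraction unbound reported.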

Homo sapiens = species: Homo sapiens; assay: Selectivity ratio of Ki for human NOX2 to Ki for human NOX4
In short: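 Ratio of Ki values from the Amplex Red membrane ROS assay (PMN membranes for Nox2, Nox4-overexpressing membranes), NADPH-triggered, 1 nM–100 µM, 20 min at 37 °C; Ki via Cheng-Prusoff.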

SMILES	Ki (NADPH oxidase 1) [nM]	Ki (NADPH oxidase 2) [nM]	Ki (NADPH oxidase 4) [nM]	Ki (NADPH oxidase 5) [nM]	microsomal CLint at 0.5 µM [1] [µL/min/mg]	microsomal CLint at 0.5 µM [2] [µL/min/mg]	logD [3]	Papp at 2 h, 10 µM [4] [×10⁻⁶ cm/s]	efflux ratio at 2 h, 10 µM [5]	fraction unbound [6]	Ratio Ki (Homo sapiens)
COc1ccccc1-n1[nH]c2cc(=O)n3c(c2c1=O)CN(Cc1ccccn1)CCC3.Cl	217	510	93	610	15.7	32.1	0.33	1.4	16.8	0.069	–
O=c1c2c3n(c(=O)cc2[nH]n1-c1ccccc1Cl)CCCN(Cc1ccoc1)C3	200	1020	111	955	–	–	–	–	–	–	–
CC(C)(C)OC(=O)N1CCCn2c(c3c(=O)n(-c4ccccc4Cl)[nH]c3cc2=O)C1	148	1280	103	590	–	–	–	–	–	–	–
COc1cccc(CN2CCCn3c(c4c(=O)n(-c5ccccc5OC)[nH]c4cc3=O)C2)c1	212	820	131	690	–	–	–	–	–	–	–
COc1ccccc1-n1[nH]c2cc(=O)n3c(c2c1=O)CN(Cc1ccccc1)CCC3	218	645	144	670	–	–	–	–	–	–	–
O=c1c2c3n(c(=O)cc2[nH]n1-c1ccccc1Cl)CCN(Cc1ccccc1)C3	398	2020	142	1420	–	–	–	–	–	–	–
COc1ccc(CN2CCCn3c(c4c(=O)n(-c5ccccc5Cl)[nH]c4cc3=O)C2)cc1	184	780	116	690	–	–	–	–	–	–	–
Cl.O=c1c2c3n(c(=O)cc2[nH]n1-c1ccccc1Cl)CCCN(Cc1cccnc1)C3	208	1370	94	1150	21	31.1	0.92	1	18.7	0.029	–
O=c1c2c3n(c(=O)cc2[nH]n1-c1ccccc1Cl)CCOC3	173	433	156	490	–	–	–	–	–	–	–

Molecules with a lower Ki (NADPH oxidase 1), results first:

Ki (NADPH oxidase 1) [nM]	Ki (NADPH oxidase 2) [nM]	Ki (NADPH oxidase 4) [nM]	Ki (NADPH oxidase 5) [nM]	microsomal CLint at 0.5 µM [1] [µL/min/mg]	microsomal CLint at 0.5 µM [2] [µL/min/mg]	logD [3]	Papp at 2 h, 10 µM [4] [×10⁻⁶ cm/s]	efflux ratio at 2 h, 10 µM [5]	fraction unbound [6]	Ratio Ki (Homo sapiens)	SMILES
133	1760	111	740	–	–	–	–	–	–	–	COc1ccccc1CN1CCCn2c(c3c(=O)n(-c4ccccc4Cl)[nH]c3cc2=O)C1
119	365	87	360	–	–	–	–	–	–	4.2	O=c1c2c3n(c(=O)cc2[nH]n1-c1ccccc1Cl)CCCNC3
113	1200	112	730	35	60.1	1.99	22.3	1.91	0.901	–	COc1cccc(CN2CCCn3c(c4c(=O)n(-c5ccccc5Cl)[nH]c4cc3=O)C2)c1.Cl
104	1150	101	475	81.4	153	2.76	–	–	–	–	O=c1c2c3n(c(=O)cc2[nH]n1-c1ccccc1Cl)CCCN(Cc1cccc(Cl)c1)C3
95	1260	103	585	77.3	152	2.76	–	–	–	–	O=c1c2c3n(c(=O)cc2[nH]n1-c1ccccc1Cl)CCCN(Cc1ccc(Cl)cc1)C3
87	1160	76	615	87.1	164	2.76	–	–	–	–	O=c1c2c3n(c(=O)cc2[nH]n1-c1ccccc1Cl)CCCN(Cc1ccccc1Cl)C3
